Assay results reported in paper PMC5248591 (Journal of Clinical Pharmacology, 2016).
“And” between values parts separate entries of the source, which are not always exact repeats. Equal values may be shown once. Read-outs that look alike come from different tables or passages of the source. Blank lines part the entries; values can stand above or below the molecule they belong to.

Experiments:
[1] = test system: serum levels of CCL3 and CCL4; conditions: cited from earlier work
[2] = test system: DLBCL; conditions: phase 2 study in DLBCL; cited from earlier work
[3] = test system: relapsed CLL; conditions: cited from earlier work
[4] = test system: hind‐paw inflammation; conditions: rat CIA, p < 0.05, cited from earlier work
[5] = Safety and tolerability, MAD study; assay type: in vivo, human
[6] = Safety and tolerability, SAD study
[7] = test system: PMA‐induced T‐cell activation (PKC‐dependent); experiment: T‐cell activation; assay type: cell-based, human; conditions: MAD, steady state after 10 once‐daily doses
[8] = test system: fMLP‐mediated basophil degranulation; experiment: fMLP‐induced basophil degranulation; assay type: cell-based, human
[9] = test system: ZAP70; conditions: read-out: ZAP70 IC50; purified kinase assay; cited from earlier work
[10] = SAD study: plasma and urine pharmacokinetics after a single oral dose; assay type: in vivo, human; conditions: for Ae0‐96 / fe0‐96: urine, mean (SD); for Tmax / half-life / Cmax / AUC(0-t): human, plasma
[11] = test system: BCR/LYN‐mediated pSYK Y352; experiment: BCR signaling specificity control, pSYK Y352 in B cells, whole blood; assay type: cell-based, human
[12] = test system: LPS‐induced DC activation; experiment: Dendritic cell activation by LPS; assay type: cell-based, human; conditions: in vitro; 1 μM in Figure 5C
Summary of the method: (§1)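 Cells (0.5 × 10⁶/well) were preincubated 1 h with test compound, then stimulated overnight with 1 μg/mL LPS or antibody-opsonized sheep RBCs. CD80/86 and MHCII were read by flow cytometry; values are % of vehicle, n = 5.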

[13] = test system: PMA‐induced pERK Y204; experiment: Rat whole blood phospho‐flow: PMA‐induced pERK Y204; assay type: cell-based; conditions: 5 μM
[14] = test system: FcγR‐mediated DC activation; experiment: Dendritic cell activation by opsonized sheep red blood cells; assay type: cell-based, human; conditions: immature DCs from healthy donors, in vitro
Summary of the method: as §1

[15] = test system: opRBC‐induced (FcγR) neutrophil ROS generation; experiment: Neutrophil oxidative burst induced by opRBC in whole blood in vitro; assay type: cell-based, human
[16] = test system: PMA/PKC‐induced B‐cell activation; experiment: PMA‐induced B‐cell activation; assay type: cell-based, human
[17] = test system: PMA/PKC‐mediated pERK Y204; experiment: PMA‐induced pERK Y204 in B cells, specificity control, whole blood; assay type: cell-based, human; conditions: SAD 200‐ and 300‐mg cohorts combined
[18] = assay type: in vivo, human; conditions: for Fluctuation / Ae0‐24 / fe0‐24 / t1/2 / Cmax: mean (SD); for Ae0‐24 / fe0‐24: urine; for CL renal: urine and plasma
[19] = test system: CD3/CD28‐induced T‐cell activation (ZAP70‐dependent); experiment: T‐cell activation; assay type: cell-based, human; conditions: MAD, steady state after 10 once‐daily doses
[20] = MAD, all dose levels, data not shown
[21] = SAD 200‐ and 300‐mg cohorts combined

SMILES: C=CC(=O)N1CCC[C@@H](n2nc(-c3ccc(Oc4ccccc4)cc3)c3c(N)ncnc32)C1 [ibrutinib]
inhibition of serum CCL3 and CCL4 markers [1]: > 90%

SMILES: COc1cc(Nc2ncc(F)c(Nc3ccc4c(n3)N(COP(=O)(O)O)C(=O)C(C)(C)O4)n2)cc(OC)c1OC [fostamatinib]
overall response rate [2]: 3%

SMILES: c1cn2cc(-c3ccc4cn[nH]c4c3)nc(Nc3ccc(N4CCOCC4)cc3)c2n1 [GS9973]
Duration of response ([3]; majority of responding patients): greater than 6 months | patients achieving decreased adenopathy ([3]; phase 2, relapsed CLL): 94.5% | patients having experienced a partial response ([3]; phase 2, relapsed CLL): 61.5%

Intersubject variability (%CV) of Cmax and AUClast ([10]; SAD, 6 out of 7 dose cohorts): < 40% | Ae0‐96 ([10]; SAD, single oral 30 mg): 0.4 (0.3) mg | fe0‐96 ([10]; SAD, single oral 30 mg): 1.5 (0.9) % | Ae0‐96 ([10]; SAD, single oral 100 mg): 2.4 (0.5) mg | fe0‐96 ([10]; SAD, single oral 100 mg): 2.4 (0.5) % | Ae0‐96 ([10]; SAD, single oral 200 mg): 4.3 (0.8) mg | fe0‐96 ([10]; SAD, single oral 200 mg): 2.2 (0.4) % | Ae0‐96 ([10]; SAD, single oral 300 mg): 7.0 (2.0) mg | fe0‐96 ([10]; SAD, single oral 300 mg): 2.3 (0.7) % | Ae0‐96 ([10]; SAD, single oral 400 mg): 20.2 (14.3) mg | fe0‐96 ([10]; SAD, single oral 400 mg): 5.1 (3.6) % | Tmax ([10]; oral): 1 to 4 h | half-life ([10]; oral): 57 to 94 h | Cmax ([10]; po, 3 mg): 1.5 ng/mL | Tmax ([10]; po, 3 mg): 1 h | AUC(0-t) ([10]; po, 10 mg): 150 ng·h/mL | Cmax ([10]; po, 10 mg): 10.5 ng/mL | Tmax ([10]; po, 10 mg): 1 h | half-life ([10]; po, 10 mg): 57.1 h | AUC(0-t) ([10]; po, 30 mg): 878 ng·h/mL | Cmax ([10]; po, 30 mg): 42.9 ng/mL | Tmax ([10]; po, 30 mg): 1 h | half-life ([10]; po, 30 mg): 56.7 h | AUC(0-t) ([10]; po, 100 mg): 5400 ng·h/mL | Cmax ([10]; po, 100 mg): 263 ng/mL | Tmax ([10]; po, 100 mg): 2 h | half-life ([10]; po, 100 mg): 69.8 h | AUC(0-t) ([10]; po, 200 mg): 13700 ng·h/mL | Cmax ([10]; po, 200 mg): 629 ng/mL | Tmax ([10]; po, 200 mg): 2 h | half-life ([10]; po, 200 mg): 77.2 h | AUC(0-t) ([10]; po, 300 mg): 11800 ng·h/mL | Cmax ([10]; po, 300 mg): 558 ng/mL | Tmax ([10]; po, 300 mg): 2.1 h | half-life ([10]; po, 300 mg): 93.8 h | AUC(0-t) ([10]; po, 400 mg): 22300 ng·h/mL | Cmax ([10]; po, 400 mg): 996 ng/mL | Tmax ([10]; po, 400 mg): 4 h | half-life ([10]; po, 400 mg): 65.1 h | Fluctuation ([18]; MAD day 10, 11 mg once daily): 90.7 (43.9) % | Tmax ([18]; MAD day 10, 11 mg once daily, median (min, max)): 1.5 (0.5, 2.0) Hours | Ae0‐24 ([18]; MAD day 10, 11 mg once daily): 0.4 (0.1) mg | fe0‐24 ([18]; MAD day 10, 11 mg once daily): 3.3 (1.3) % | Fluctuation ([18]; MAD day 10, 33 mg once daily): 88.0 (15.9) % | Tmax ([18]; MAD day 10, 33 mg once daily, median (min, max)): 1.5 (1.0, 2.1) Hours | Ae0‐24 ([18]; MAD day 10, 33 mg once daily): 1.3 (0.0) mg | fe0‐24 ([18]; MAD day 10, 33 mg once daily): 4.0 (0.1) % | Fluctuation ([18]; MAD day 10, 66 mg once daily): 98.8 (24.1) % | t1/2 ([18]; MAD day 10, 66 mg once daily): 61.3 Hours and 61.3 (10.2) Hours | Tmax ([18]; MAD day 10, 66 mg once daily, median (min, max)): 4.0 (2.0, 4.0) Hours | Ae0‐24 ([18]; MAD day 10, 66 mg once daily): 3.7 (0.6) mg | fe0‐24 ([18]; MAD day 10, 66 mg once daily): 5.6 (1.0) % | Fluctuation ([18]; MAD day 10, 110 mg once daily): 92.8 (30.7) % | t1/2 ([18]; MAD day 10, 110 mg once daily): 75.3 Hours and 75.3 (11.2) Hours | Tmax ([18]; MAD day 10, 110 mg once daily, median (min, max)): 3.0 (3.0, 6.0) Hours | Ae0‐24 ([18]; MAD day 10, 110 mg once daily): 6.96 (1.7) mg | fe0‐24 ([18]; MAD day 10, 110 mg once daily): 6.3 (1.5) % | intersubject variability (CV%) for exposure parameters ([18]; MAD steady state, all dose cohorts): ≤ 45% | steady state achieved ([18]; MAD, trough levels days 4, 7, 8, 9, 10): ≤ 7 days | Tmax ([18]; human, plasma, oral): 1.5 to 4 h | AUC ([18]; human, plasma, oral, 11 mg): 507 ng·h/mL | Cmax ([18]; human, plasma, oral, 11 mg, MAD day 10, 11 mg once daily): 32.6 ng/mL | AUC ([18]; human, plasma, oral, 33 mg): 1810 ng·h/mL | Cmax ([18]; human, plasma, oral, 33 mg, MAD day 10, 33 mg once daily): 118 ng/mL | AUC ([18]; human, plasma, oral, 66 mg): 4630 ng·h/mL | Cmax ([18]; human, plasma, oral, 66 mg, MAD day 10, 66 mg once daily): 317 ng/mL | AUC ([18]; human, plasma, oral, 110 mg): 8490 ng·h/mL | Cmax ([18]; human, plasma, oral, 110 mg, MAD day 10, 110 mg once daily): 557 ng/mL | CL renal ([18]; human, oral, 11 mg): 0.2 mL/min/kg | CL renal ([18]; human, oral, 33 mg): 0.2 mL/min/kg | CL renal ([18]; human, oral, 66 mg): 0.2 mL/min/kg | CL renal ([18]; human, oral, 110 mg): 0.2 mL/min/kg
SMILES: CC(=O)O.NC(=O)c1cnc(N[C@@H]2CCCC[C@@H]2N)nc1Nc1cccc(-n2nccn2)c1 [PRT062607, 4‐((3‐(2H‐1,2,3‐triazol‐2‐yl)phenyl)amino)‐2‐(((1R,2S)‐2‐aminocyclohexyl)amino)pyrimidine‐5‐carboxamide acetate]
% inhibition hind paw inflammation ([4]; 10 mg/kg): 55% | % inhibition hind paw inflammation ([4]; 15 mg/kg): 90% | serious adverse events ([5]; 11 to 110 mg once daily for 10 days): no SAEs | AEs considered by the investigator related to the study drug ([5]; 71 of 96 AEs): 74% | number of AEs reported ([5]; all PRT062607 doses): 96 | subjects reporting AEs ([5]; all PRT062607 doses (13 subjects)): 54.2% | overall safety and tolerability ([6]; SAD and MAD, entire range of doses): safe and well tolerated | serious adverse events ([6]; SAD, 3 to 400 mg): no serious adverse events | number of reported TEAEs ([6]; SAD, 200‐mg dose group): 15 | subject incidence of TEAEs ([6]; SAD, 200‐mg dose group): 67% | number of reported TEAEs ([6]; SAD, 300‐mg dose group): 7 | subject incidence of TEAEs ([6]; SAD, 300‐mg dose group): 67% | number of reported TEAEs ([6]; SAD, 400‐mg dose group): 3 | subject incidence of TEAEs ([6]; SAD, 400‐mg dose group): 17% | moderate intensity TEAEs (dizziness, headache, musculoskeletal pain) ([6]; SAD, all PRT062607 doses): 3 | subjects with abdominal pain ([6]; SAD, all PRT062607 doses): 3 subjects | subjects with diarrhea ([6]; SAD, all PRT062607 doses): 3 subjects | subjects with dizziness ([6]; SAD, all PRT062607 doses): 3 subjects | subjects with headache ([6]; SAD, all PRT062607 doses): 6 subjects | subjects with nausea ([6]; SAD, all PRT062607 doses): 3 subjects | subjects with rhinitis ([6]; SAD, all PRT062607 doses): 2 subjects | number of TEAEs ([6]; SAD, all subjects receiving PRT062607): 37 | subjects reporting TEAEs ([6]; SAD, all subjects receiving PRT062607 (17/42)): 40% | effect on PMA‐induced T‐cell activation [7]: no effect | effect on fMLP stimulation (SYK‐independent) [8, 20]: no effect | inhibition of fMLP‐mediated basophil degranulation [8, 21]: No inhibition | IC50 [9]: 1050 nM | inhibition of BCR‐mediated pSYK Y352 [11, 21]: No consistent inhibition | inhibition of LYN‐mediated pSYK ([11]; SAD study, versus plasma concentration): No concentration‐dependent inhibition | inhibition of LPS‐induced DC activation [12]: No inhibition | inhibition of PMA‐induced pERK Y204 [13]: inability | effect on FcγR‐mediated (opRBC) DC activation, surface CD80/86 and MHCII [14]: inhibited | opRBC‐induced ROS formation, concentration‐dependent ([15]; replicate experiments, different donors): inhibited | opRBC‐induced ROS generation ([15]; whole blood pretreated with 4 μM): completely abrogated | effect on PMA stimulation (SYK‐independent) [16, 20]: no effect | inhibition of PMA‐induced B‐cell activation [16, 21]: no inhibition | inhibition of PMA‐mediated pERK Y204 [17]: No consistent inhibition | effect on CD3/CD28‐induced T‐cell activation [19]: no effect
